Reference: ChEMBL document CHEMBL1158991, “Cytotoxic and antimalarial constituents of the roots of Eurycoma longifolia” (J Nat Prod, 1991)
Converted amounts (≈) assume the structure as drawn.

What was measured:
[1] = tested on: KB; test: Cytotoxicity against human KB cells; assay type: functional; conditions: read-out: ED50 (the source's name)
[2] = Cytotoxicity against human fibrosarcoma cells; assay type: functional; conditions: Fibrosarcoma cell, read-out: ED50 (the source's name)
[3] = Cytotoxicity against human melanoma cells; assay type: functional; conditions: Melanoma cell, read-out: ED50 (the source's name)
[4] = tested on: Plasmodium falciparum; test: Antimalarial activity against Plasmodium falciparum W2 in human erythrocytes after 24 hrs by [3H]hypoxanthine uptake; assay type: functional, organism-based
Procedure, shortened: (§1)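 P. falciparum (D-6 chloroquine-sensitive, W-2 chloroquine-resistant) kept in type A+ human erythrocytes, RPMI-1640 with 32 mM NaHCO3, 35 mM HEPES and 10% heat-inactivated A+ plasma, 5% O2/5% CO2/90% N2, 37°. Assay: 0.5–1.0% parasitemia, 1.0% hematocrit, triplicates over 7-5000 ng/ml, 24 h. Then 0.5 µCi [3H]-hypoxanthine added for a further 18-24 h. Uninfected-cell dpm subtracted. IC50 by linear regression.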

[5] = Cytotoxicity against human lung cancer cells; assay type: functional; conditions: Cancer cell lines, read-out: ED50 (the source's name)
[6] = Cytotoxicity against human colon cancer cells; assay type: functional; conditions: Cancer cell lines, read-out: ED50 (the source's name)
[7] = Cytotoxicity against human KBV1 cells; assay type: functional; conditions: KB-V1, read-out: ED50 (the source's name)
[8] = Cytotoxicity against human breast cancer cells; assay type: functional; conditions: Cancer cell lines, read-out: ED50 (the source's name)
[9] = tested on: Plasmodium falciparum; test: Antimalarial activity against Plasmodium falciparum D6 in human erythrocytes after 24 hrs by [3H]hypoxanthine uptake; assay type: functional, organism-based; procedure, shortened: as §1
[10] = tested on: P388; test: Cytotoxicity against mouse P388 cells; assay type: functional; conditions: read-out: ED50 (the source's name)

Structure (SMILES) | EC50 [1] | EC50 [2] | EC50 [3] | IC50 [4] | EC50 [5] | EC50 [6] | EC50 [7] | EC50 [8] | IC50 [9] | EC50 [10]
C=C1[C@@H](O)[C@@]2(O)OC[C@]34[C@H]2[C@@]2(C)[C@H](O)C(=O)C=C(C)[C@@H]2C[C@H]3OC(=O)[C@H](O)[C@@]14O [EURYCOMANONE] | 1.9 µg/mL (≈ 4.65 µM) | 0.2 µg/mL (≈ 0.49 µM) | 8.2 µg/mL (≈ 20.1 µM) | 0.0481 µg/mL (≈ 0.118 µM) | 14.3 µg/mL (≈ 35 µM) | 1.2 µg/mL (≈ 2.94 µM) | 0.8 µg/mL (≈ 1.96 µM) | 1.1 µg/mL (≈ 2.69 µM) | 0.0477 µg/mL (≈ 0.117 µM) | > 20 µg/mL
C[C@@H]1CC[C@H]2[C@@H](C)C(=O)O[C@@H]3O[C@@]4(C)CC[C@@H]1[C@]32OO4 [ARTEMISININ] |  |  |  | 0.0018 µg/mL (≈ 0.00638 µM) |  |  |  |  | 0.0027 µg/mL (≈ 0.00956 µM) | 
COc1ccc2c(c1)[nH]c1c(CCC(=O)O)nccc12 |  |  |  | 2.98 µg/mL (≈ 11 µM) |  |  |  |  | 3.14 µg/mL (≈ 11.6 µM) | 
COc1ccc2c3ccnc4ccc(=O)n(c2c1)c43 |  |  |  |  |  |  |  |  |  | 1.4 µg/mL (≈ 5.59 µM)
C=C[C@H]1CN2CC[C@H]1C[C@H]2[C@H](O)c1ccnc2ccc(OC)cc12 [QUININE] |  |  |  | 0.114 µg/mL (≈ 0.353 µM) |  |  |  |  | 0.0194 µg/mL (≈ 0.0598 µM) | 
O=c1ccc2c3c(cc[n+]2[O-])c2ccc(O)cc2n13 | 4.8 µg/mL (≈ 19 µM) | 4.9 µg/mL (≈ 19.4 µM) | 7 µg/mL (≈ 27.8 µM) |  | 5.1 µg/mL (≈ 20.2 µM) | 7.5 µg/mL (≈ 29.7 µM) | > 20 µg/mL | 3.5 µg/mL (≈ 13.9 µM) |  | 12 µg/mL (≈ 47.6 µM)
COc1ccc2c3cc[n+]([O-])c4ccc(=O)n(c2c1)c34 | 3.8 µg/mL (≈ 14.3 µM) | 4.5 µg/mL (≈ 16.9 µM) | 6.5 µg/mL (≈ 24.4 µM) |  | 5.2 µg/mL (≈ 19.5 µM) | 8.1 µg/mL (≈ 30.4 µM) | > 20 µg/mL | 6 µg/mL (≈ 22.5 µM) |  | 11.7 µg/mL (≈ 43.9 µM)
OC(c1cc(C(F)(F)F)nc2c(C(F)(F)F)cccc12)C1CCCCN1 (configuration not stated) [MEFLOQUINE] |  |  |  |  |  |  |  |  | 0.0095 µg/mL (≈ 0.0251 µM) | 
O=c1ccc2nccc3c4ccc(O)cc4n1c23 | 2 µg/mL (≈ 8.47 µM) | 3.5 µg/mL (≈ 14.8 µM) | 5.4 µg/mL (≈ 22.9 µM) |  | 3.8 µg/mL (≈ 16.1 µM) | 4.8 µg/mL (≈ 20.3 µM) | > 20 µg/mL | 2.6 µg/mL (≈ 11 µM) |  | 1.5 µg/mL (≈ 6.35 µM)
